Measurements from different studies.
Each line is one published result; the experiments were not run side by side.
gag-pol protease: Gag-Pol polyprotein, protease (gag-pol, Human immunodeficiency virus type 1 group M subtype B, UniProt P04585)
gag-pol reverse transcriptase: Gag-Pol polyprotein, reverse transcriptase (gag-pol, Human immunodeficiency virus type 1 group M subtype B, UniProt P04585)

SMILES	target	test	endpoint	value
CC(C)[C@H](NC(=O)[C@H](CCCNC(=N)N)NC(=O)[C@H](CO)NC(=O)[C@@H](N)Cc1c[nH]c2ccccc12)C(=O)NCC(=O)N[C@@H](Cc1ccc(O)cc1)C(=O)N[C@@H](Cc1c[nH]c2ccccc12)C(N)=O	gag-pol protease	binding, SPR	Kd	44600 nM
CC1(C)CC(=O)c2cc3c(C#N)cn(Cc4ccccc4)c3nc2C1	gag-pol reverse transcriptase	enzyme activity, inhibitor, FRET	IC50	> 10000 nM
CC(C)CN(C[C@@H](O)[C@H](Cc1ccccc1)NC(=O)O[C@H]1CCO[C@H]2OCC[C@H]21)S(=O)(=O)c1ccc(C(=O)O)cc1	gag-pol protease	enzyme activity, inhibitor	Ki	0.0076 nM
C=CCCc1c(O)cccc1C(=O)N[C@@H](Cc1ccc(OCC=C)cc1)[C@H](O)CN(CC(C)C)S(=O)(=O)c1ccc(OC)cc1	gag-pol protease	enzyme activity, inhibitor	Ki	5 nM
Cc1cn([C@H]2C[C@H](N=[N+]=[N-])[C@@H](CO[P@](=O)(O)O[P@](=O)(O)OP(=O)(O)O)O2)c(=O)[nH]c1=O	gag-pol reverse transcriptase	enzyme activity, inhibitor	IC50	185 nM
COc1ccc2c(c1)OCCCCCCCCCN(C[C@@H](O)[C@H](Cc1ccccc1)NC(=O)O[C@H]1CO[C@H]3OCC[C@H]31)S2(=O)=O	gag-pol protease	enzyme activity, inhibitor	Ki	< 0.7 nM
C=CCCCOc1ccc(C[C@H](NC(=O)c2cccc(O)c2CCC=C)[C@H](O)CN(CC(C)C)S(=O)(=O)c2ccc(OC)cc2)cc1	gag-pol protease	enzyme activity, inhibitor	Ki	45 nM
CCCc1c2c(nc3c1c(C#N)cn3C1CCCCC1)CCC2=O	gag-pol reverse transcriptase	enzyme activity, inhibitor, FRET	IC50	> 100000 nM
COc1ccc(S(=O)(=O)N(CC(C)C)C[C@@H](O)[C@@H]2Cc3ccc(cc3)OCCCC=CCCc3c(O)cccc3C(=O)N2)cc1	gag-pol protease	enzyme activity, inhibitor	Ki	10 nM
CC(C)(C)n1cc(C#N)c2cc(C=O)cnc21	gag-pol reverse transcriptase	enzyme activity, inhibitor, FRET	IC50	> 10000 nM
CC(C)C[C@H]1C(N2CC[C@H](N3C(=O)C=C(OC(C)(C)C)[C@@H]3C)C2)=CC(=O)N1[C@H]1CCN(C2=CC(=O)N[C@H]2Cc2ccccc2)C1	gag-pol protease	enzyme activity, inhibitor, fluorescence	IC50	54900 nM
O=C(O)Cc1ccc(O)c(O)c1	Gag-Pol polyprotein, integrase (gag-pol, Human immunodeficiency virus type 1 group M subtype B, UniProt P04585)	enzyme activity, inhibitor	IC50	> 25000 nM
Cc1ccc(-c2cnc3c(c2)c(C#N)cn3Cc2ccccc2)cc1	gag-pol reverse transcriptase	enzyme activity, inhibitor, FRET	IC50	> 100000 nM
